Mdm2 MdmX PPI: human Mdm2/MdmX binding inhibition | SaOS-2 split-luciferase Mdm2/MdmX complementation, luminescence | O15151+Q00987 | inhibition, % at 8 µM | hit rate 3% among 330,000;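 active = inhibition of at least 50% at 8 µM in the primary screen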
XBP1 UPR activ: adaptive UPR (XBP1) activation | CHO-XBP1 luciferase reporter, IRE1-XBP1 UPR activation, luminescence; percent of tunicamycin response, DMSO as zero | activation, % at 20 µM | hit rate 0.33% among 330,000;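 active = versus positive control, 20 µM dose yields 30% or more activation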
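Signal: luciferase luminescence; Assay system: CHO-XBP1 luciferase reporter cells; Amount: one thousand reporter cells per well; Dosing: 20 µM single concentration, DMSO 1%; Benchmarks: high control tunicamycin 10 µg/mL final, low control DMSO vehicle only; Schedule: 6 h compound exposure at 37 °C, 5% CO2; Evaluation: percent activation relative to tunicamycin reference.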
Beta cell apopt: blocks beta cell apoptosis | protection from apoptosis, % (concentration not given with the values) | INS-1E cytokine-induced death, ATP luminescence, 48 h; percent of positive-control rescue, neutral wells zero | hit rate 0.8% among 300,000;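 active = Every replicate reaches about 75%, or at least half do and their mean reaches it too, limit read from the data; inconclusive = At least half of replicates reach the limit but their mean does not; inactive = Under half of replicates reach the limit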;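 also: higher means more ATP so stronger rescue from cytokine killing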
CHOP UPR activ: apoptotic UPR (CHOP) activation. hit rate 0.34% among 330,000. activation, % at 10 µM. CHO-CHOP luciferase reporter, luminescence; percent of tunicamycin response over DMSO baseline;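 active = at 10 µM dose, activation of 40% or more, normalized to positive control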
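Evaluation: % reporter activation, DMSO baseline versus tunicamycin full activation; System: CHO-CHOP luciferase reporter cell line; Input: 500 cells/well; Incubation: 6 h compound treatment, 37 °C; Measured by: Steady-Glo luciferase luminescence; Dosing: one dose, 10 µM in 0.5% DMSO; Buffer or medium: F12 medium, 10% FBS; Benchmarks: positive tunicamycin 10 µg/mL, negative DMSO alone.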
CSC inhib: cancer stem cell inhibition; cancer stem cell-like cells viability, luminescence; inhibition, % at 7.5 µM; hit rate 1.1% among 300,000; AID 2717; in the data active = inhibition above about 75%; inconclusive = no clear call, values can overlap the other calls; tested in HMLE shEcad cells
SKKanGAS inh: inhibitors of SKKanGAS S. pyogenes growth in kanamycin (SK-promoter or general growth effect). BacTiter-Glo, 6 h. inhibition, % at 7.5 µM. hit rate 1.3% among 300,000. AID 1662;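 active = mean replicate score, as percent of positive control median, at least 50; inconclusive = mean below 50 but one replicate at or above 50; inactive = mean and every replicate below 50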;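 also: strain carries kanamycin resistance gene driven by streptokinase promoter and grows in 40 µg/ml kanamycin; loss of luminescence reflects streptokinase promoter inhibition or plain growth inhibition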
Mdm2 MdmX conf: human Mdm2/MdmX binding inhibition, confirmed | shares compounds with Mdm2 MdmX PPI | luminescent assay | inhibition, % at 8 µM | hit rate 55% among 10,000 | AID 489028; in the data active = inhibition above about 40%
FLuc counter: full-length luciferase inhibition in Mdm2/MdmX counter-screen. shares compounds with Mdm2 MdmX PPI. SaOS-2 full-length luciferase counterscreen, luminescence. inhibition, % at 8 µM. hit rate 77% among 6,200. AID 504607;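 active = mean inhibition at 8 µM reaching about 37%, which flags the compound as non-specific, limit read from the data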;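 also: p53-null SaOS-2 cells with luciferase driven by a doxycycline-inducible promoter; compound on cells about two nights before reading with doxycycline added after day one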
A number is an active result; n = inactive; u = inconclusive; x = no result shown. Shown are actives, neighbours in structure and some others; about 4.8% of the full set was active somewhere.

SMILES	Mdm2 MdmX PPI	XBP1 UPR activ	Beta cell apopt	CHOP UPR activ	CSC inhib	SKKanGAS inh	Mdm2 MdmX conf	others
COc1ccccc1N1CCN(C(=O)c2ccc3c(Cl)c4c(nc3c2)CCCC4)CC1	64.2	n	n	n	n	n	n
COC(=O)[C@@]1(Cc2ccc(F)cc2)[C@H]2c3cc(C(=O)N4CCCC4)n(CCCNc4ncc(C(F)(F)F)cc4Cl)c3C[C@H]2CN1C(=O)c1ccccc1	62.0	n	n	n	n	n	n
CCOc1cc(CN2CCN(c3ncccn3)CC2)ccc1OC	n	n	n	n	n	n	x
Cc1ccc(C)c(NC(=S)NC(NC(=O)N(C)C)C(Cl)(Cl)Cl)c1 (stereo not drawn)	n	n	n	n	n	n	x
CCOc1ccc2[nH]cc(-c3csc(N)n3)c2c1	n	n	n	n	n	n	x
CC(C)(C)NC(=O)Cn1nnc(-c2ccc(Cl)cc2)n1	n	n	x	n	n	n	x
CC(C)c1c(C(=O)N/N=C/c2ccc3c(c2)OCO3)nnn1-c1nonc1N	n	n	n	n	n	n	x
Cc1ccc(NC(=O)c2cccc(S(=O)(=O)N3CCN(C)CC3)c2)cc1F	n	n	n	n	n	n	x
CCOC(=O)c1c(NC(=S)NCCc2ccccc2)sc2c1CC(C(C)C)OC2 (stereo not drawn)	51	n	x	n	n	101	n
CCCCn1c(N)c(N(CCOC)C(=O)c2nn(CC)c(=O)c3ccccc23)c(=O)[nH]c1=O	n	n	n	n	n	n	x
COc1cc2c(cc1OC)C(Cc1ccc(O)c(Oc3ccc(C[C@H]4c5cc(OC)c(OC)cc5CCN4C)cc3)c1)N(C)CC2 (stereo partly drawn)	72.0	n	n	n	n	x	n
Cc1cc2oc(=O)cc(C)c2cc1NC(=O)CCl	58	n	n	n	n	n	n
O=C(N/N=C/c1cc(Br)cc([N+](=O)[O-])c1O)c1ccc(NC(=O)c2ccc(F)cc2)cc1	56	n	n	n	n	59	n	FLuc counter=60
COc1ccc(Nc2nc(N)c(C(=O)c3ccc(F)cc3)s2)cc1	51	n	n	n	n	n	52	FLuc counter=81
CCOc1ccccc1NC(=O)c1ccc2ccccc2c1	n	n	n	n	n	n	x
CCN(CC)S(=O)(=O)c1cc(NC(=O)C2CCN(c3ncnc4sc(C)c(C)c34)CC2)ccc1Cl	90	n	n	n	n	n	60	FLuc counter=49
N/C(=N\OC(=O)c1cccc(C(F)(F)F)c1)c1cnccn1	n	n	n	n	n	n	x
C#CCOCCOCCOCCNc1nc(N2CCN(C(=O)CCCCCCCCCCNC(=O)[C@@H](CCC(=O)O)n3cc(CCCCCN)nn3)CC2)nc(N2CCN(C(=O)CCCCCCCCCCNC(=O)[C@H]([C@@H](C)CC)n3cc(CCCCCN)nn3)CC2)n1	n	n	n	n	n	x	x
CSc1nnc(CCNS(=O)(=O)c2ccc(Br)cc2)n1C	n	n	n	n	n	n	x
CC(=O)NC(c1ccccc1)c1cc([N+](=O)[O-])c2cccnc2c1O (stereo not drawn)	63	n	n	n	120	n	67	FLuc counter=50
CC(C)(C)CN1C(N)=NC[C@@H]1Cc1ccccc1	n	n	n	n	n	n	x
O=C1C=C(Nc2ccc(Cl)cc2Cl)CC(c2ccco2)C1 (stereo not drawn)	51	n	n	n	n	n	53	FLuc counter=62
Cc1cccc(N/N=C(\C(N)=O)C2=NC(C)(C)Cc3ccccc32)c1	58.5	n	n	n	76.3	n	n
COC(=O)C1=C(C)N(Cc2ccccc2)C(=NCCc2ccccn2)N[C@H]1c1cccc(C(F)(F)F)c1	80.9	n	n	n	n	x	51.1	FLuc counter=59.2
O=C(NC(=S)Nc1ccccc1N1CCOCC1)c1cccc([N+](=O)[O-])c1	n	n	n	n	n	n	x
SMILES	Mdm2 MdmX PPI	XBP1 UPR activ	Beta cell apopt	CHOP UPR activ	CSC inhib	SKKanGAS inh	Mdm2 MdmX conf	others
CN(C)c1ccc(/C=C2\C(=N)N3C(=NC2=O)Sc2cc(S(C)(=O)=O)ccc23)cc1	89	136	x	n	n	n	n
Cn1ncc2c(Nc3ccc(-c4ccccc4)cc3)ncnc21	76	n	n	n	n	n	48	FLuc counter=73
COc1cc2nc(N(CCN(C)C)C(=O)c3ccc4ccccc4c3)sc2cc1OC	n	n	n	n	n	n	x
CCCC(=O)Nc1ccc(-c2csc(N/N=C\c3ccncc3)n2)cc1	65	n	n	n	n	n	n
CCOc1cccc(-c2nn(-c3ccccc3)cc2/C=C(/C#N)C(=O)NCCCn2ccnc2)c1	76.7	n	n	n	n	n	n	FLuc counter=51.0
N#C/C(=C\c1cccs1)C(=O)Nc1nccs1	n	n	n	n	n	n	x
Cc1cccc(C)c1NC(=O)CSc1nc(C)c(CC(=O)c2ccc(Br)cc2)c(C)c1C#N	85	n	n	n	n	n	63	FLuc counter=96
CC(C)N(C(=O)[C@H]1CC(CC(=O)NCCc2ccccn2)C(=O)N2CCc3c([nH]c4ccccc34)[C@]12C)C(C)C (stereo partly drawn)	n	n	n	n	n	x	x
O=C(c1ccco1)N(Cc1ccc2c(c1)OCO2)Cc1cc2cc3c(cc2[nH]c1=O)OCO3	60	n	n	n	n	n	n
Cc1cc(C(=O)N/N=C\c2cc(C(C)(C)C)ccc2O)n[nH]1	65.3	n	n	n	n	n	59.9	FLuc counter=41.0
O=C(Nc1ccc(Cl)c(C(F)(F)F)c1)c1ccncc1	n	n	n	n	n	n	x
FC(F)(F)c1nc2ccccc2n2c(-c3ccc(Cl)cc3Cl)nnc12	n	n	n	n	x	n	x
COc1cc(NC(=O)c2cc3cccc(OC)c3o2)cc(C(=O)Nc2cccc(C(F)(F)F)c2)c1	59	n	n	n	n	n	56	FLuc counter=41
COc1ccc(OC)c(CNc2ncc(-c3ccc(F)cc3)n2C)c1	n	n	x	n	x	n	x
COc1cc(/C=C/c2cccc[n+]2C)ccc1OCC(=O)Nc1ccccc1C	n	n	n	n	n	n	x
COc1ccc(N/N=C(\C=N\O)C(=O)c2ccc(OC)cc2)cc1	55.9	n	n	n	n	n	56.5	FLuc counter=60.3
COc1cc(C(=O)NC(=S)Nc2ccc(Cl)cn2)cc(OC)c1OC	n	n	n	n	n	n	x
CCOC(=O)N1CCN(C(=O)c2ccc3c(=O)n(Cc4ccc(Cl)cc4)c(=S)[nH]c3c2)CC1	n	n	n	n	n	n	x
Cc1cnc(NC(=O)CCCc2nc3ccccc3s2)s1	90	n	n	n	n	n	59	FLuc counter=54
Cc1cc(NC(=O)C(C)Sc2nc(-c3cccs3)nc3ccccc23)no1 (stereo not drawn)	84	n	x	n	x	x	52	FLuc counter=68

Screening results from PubChem.
